Series [1] can be described thus: Blood compatibility study. The series is classed as cell-based. To be noted: rat, heparinized whole blood. The method, boiled down:
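Rat heparinized blood (0.2 mL) added to 3 mL normal saline containing test material at 1000 µg/mL, saline-only negative and distilled-water positive controls; 1 h at 37 °C with shaking; centrifuged 6000 rpm, 20 min; filtered supernatant read at 545 nm for released hemoglobin; activity = (sample − negative control absorbance)/positive control absorbance.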

Series [2] is described as follows: Thermogravimetric analysis. In kind it is physicochemical. To be noted: TGA. The method, boiled down: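 Samples of about 5 mg in platinum pans heated from 5 °C to 900 °C at 10 °C per min under nitrogen flowing at 60 mL per min; percentage weight loss recorded against temperature.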
A short description of series [3]: In vivo pharmacokinetic study, intravenous. Details: species or system female Wistar rats. To be noted: rat. The method, boiled down:
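Eight-week-old female Wistar rats (250 ± 10 g), single i.v. dose of test compound solution at 10 mg/kg (nanoparticles at equivalent dose), saline control group. Tail-vein blood (300 µL) at 1–38 h into heparinized tubes; plasma by chilled centrifugation; acetonitrile protein precipitation, nitrogen drying, methanol reconstitution; HPLC-UV with plasma calibration 0.5–20 µg/mL; mean ± SD, n = 6.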

Setting [4] is: female, Wistar, plasma, iv, 10 mg/kg.
Where [5] appears, read: i.v., DZ 10 mg/kg equivalent, n = 6, listed as DZ-Solution.

One may read the MRT inf as the average time that molecules of a dose stay in the body. As a reminder, the Tmax is the time at which the peak concentration occurs. In general, AUC(0-inf) refers to the area under the concentration-time curve extrapolated to infinity. For orientation: Cmax means the peak of the concentration-time curve. As a reminder, the half-life is the time in which the quantity being followed falls by half. `O=c1c(-c2ccc(O)cc2)coc2cc(O)ccc12` [DZ, daidzein]: the hemolysis at 1 h, 1000 µg/mL in series [1] is 0.98 ± 0.14%. In addition, in series [2], the “Temperature at which decomposition started” value is 340–350 °C. In series [3] (setting [4]), the MRT inf came to 2.97 ± 0.95 h and the time to peak (Tmax) was determined as 1 ± 0.78 h. Also, the AUC(0-inf) in series [3] (female, Wistar, plasma, iv, 10 mg/kg, AUC0−∞, DZ 10 mg/kg equivalent, n = 6) worked out at 2300 µg·h/mL. In addition, the Cmax in series [3] (female, Wistar, plasma, iv, 10 mg/kg, C max, DZ 10 mg/kg equivalent, n = 6) turned out to be 382 µg/mL. Further, in series [3] (female, Wistar, plasma, iv, 10 mg/kg, t1/2, rat, DZ 10 mg/kg equivalent, n = 6), the half-life was 3.45 h. In series [3] (setting [5]), the “AUC0−∞” value worked out at 2299.73 ± 0.67 µg·h/mL, the C max amounted to 381.59 ± 1.12 µg/mL and the t1/2 was 3.44 ± 0.44 h.

The values are drawn from article PMC11757988 (Scientific Reports, 2025).
